Several values for one entry are separate records, joined by “and”; a condition that tells them apart may be missing. Equal entries are not always repeated. Where two headings read alike, the source gives them in different places.
Assays:
[1] = tested on: chloride conductance of the human red cell membrane; conditions: ref Bennekou and Stampe (1988); cited from earlier work
[2] = target: T1, chloride transport in human red blood cells; capnophorin (band 3 or AE1) (Homo sapiens, UniProt P02730); test: 36Cl- efflux; format: cell-based; conditions: 38C
T1 sequence (P02730 1-911): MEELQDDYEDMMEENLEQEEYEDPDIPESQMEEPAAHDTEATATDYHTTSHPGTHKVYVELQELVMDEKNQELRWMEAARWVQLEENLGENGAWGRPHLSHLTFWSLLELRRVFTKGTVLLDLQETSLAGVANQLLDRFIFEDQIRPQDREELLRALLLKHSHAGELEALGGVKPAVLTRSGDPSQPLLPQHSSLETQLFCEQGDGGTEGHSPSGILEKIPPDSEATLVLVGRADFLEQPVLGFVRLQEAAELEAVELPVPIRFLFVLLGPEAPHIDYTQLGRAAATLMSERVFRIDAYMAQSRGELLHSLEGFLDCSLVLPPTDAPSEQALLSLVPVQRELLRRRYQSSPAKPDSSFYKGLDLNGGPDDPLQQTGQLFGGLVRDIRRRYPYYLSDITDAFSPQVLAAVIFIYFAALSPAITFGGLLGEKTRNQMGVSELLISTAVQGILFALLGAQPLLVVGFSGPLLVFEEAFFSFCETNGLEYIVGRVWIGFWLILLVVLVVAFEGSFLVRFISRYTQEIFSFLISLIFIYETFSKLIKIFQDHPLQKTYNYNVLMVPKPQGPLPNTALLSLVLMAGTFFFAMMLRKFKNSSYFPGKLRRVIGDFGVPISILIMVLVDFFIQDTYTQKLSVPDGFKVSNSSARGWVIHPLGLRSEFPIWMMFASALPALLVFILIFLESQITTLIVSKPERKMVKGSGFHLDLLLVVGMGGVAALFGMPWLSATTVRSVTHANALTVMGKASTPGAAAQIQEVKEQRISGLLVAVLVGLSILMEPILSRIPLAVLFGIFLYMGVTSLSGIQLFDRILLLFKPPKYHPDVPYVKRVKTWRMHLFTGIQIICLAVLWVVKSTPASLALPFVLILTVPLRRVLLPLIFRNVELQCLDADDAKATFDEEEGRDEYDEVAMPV
Summary of the method: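 Fresh heparinized human blood washed four times in medium A (150 mM KCl, 0.5–2 mM KH2PO4, pH 7.2), buffy coat removed. Covalent labelling: ~50% hematocrit, 50 µM DIDS, 38°C, 45 min, then washes in medium A. Cells loaded with 3.7–18.5 kBq 36Cl per ml suspension and packed. Tracer efflux measured at 38°C, pH 7.2, by Millipore-Swinnex filtration or continuous flow tube. Rate constant taken from extracellular radioactivity over time, corrected for trapped isotope.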

[3] = tested on: band 3 protein, DIDS binding site; conditions: cited from earlier work
[4] = tested on: chloride conductance of the human red cell membrane; test: Conductance studies of net; format: cell-based; conditions: 16 µM DIDS; calculated from Bennekou and Stampe (1988) data
[5] = tested on: residual chloride transport in DIDS-C human red blood cells; test: 36Cl- efflux in DIDS-C cells; format: cell-based
[6] = target: human erythrocyte anion transporter; conditions: read-out: Dissociation constant of DNDS binding, ref Frohlich (1982), cited from earlier work

O=S(=O)(O)c1cc(N=C=S)ccc1C=Cc1ccc(N=C=S)cc1S(=O)(=O)O [DIDS, 4,4'-diisothiocyanostilbene-2,2'-disulfonic acid]
Inhibition of conductive flow of chloride [1]: ~ 100% | Chloride efflux after DIDS binding procedure performed once ([2]; 50 µM DIDS, 45 min, n = 10): 96.3 [SD-+ 8.1] pmol cm-2 s-1 | Chloride efflux after DIDS binding procedure performed twice ([2]; 50 µM DIDS, 45 min, n = 10): 94.1 [SD ~ 11.0] pmol cm-2 s-1 | Irreversible inhibition of chloride transport by maximum covalent DIDS binding ([2]; DIDS-C cells vs control cells, pH 7.2): 99.8% | Chloride self-exchange flux in DIDS-C cells ([2]; covalently bound DIDS, pH 7.2, n = 30): 106 pmol cm-2 s-1 and 106 (SD + 17) pmol cm-2 s-1 | Half-time for chloride tracer efflux in DIDS-C cells ([2]; found experimentally): 29 s | Half-time for irreversible DIDS binding ([3]; 0C, ref Janas et al., 1989): ~ 3 h | Time constant 1/k of irreversible DIDS binding ([3]; 38C, ref Janas et al., 1989): 2.2 rain | Reduction of conductive component of chloride efflux [4]: 96.4% | Reduction of conductive component of chloride efflux, fold [4]: 28 times | Chloride flux in DIDS-CR cells ([5]; covalent DIDS + 50 µM DIDS in flux medium, 38C, pH 7.2, n = 15): 0.60 [SD -- 0,16] pmol cm-2 s-1

O=[N+]([O-])c1ccc(C=Cc2ccc([N+](=O)[O-])cc2S(=O)(=O)O)c(S(=O)(=O)O)c1 [DNDS, 4,4'-dinitrostilbene-2,2'-disulfonate]
Kd ([6]; 0C): 84 nM | Kd ([6]; 10C): 86 nM | Kd ([6]; 20C): 90 nM

O=S(=O)(O)c1cc(N=C=S)ccc1CCc1ccc(N=C=S)cc1S(=O)(=O)O [H2DIDS, 4,4'-diisothiocyano-dihydrostilbene-2,2'-disulfonic acid]
Rate of binding to the DIDS binding site relative to DIDS ([3]; 0C, ref Shami, Rothstein, and Knauf, 1978): binds much faster than DIDS

CC(C)[C@@H]1NC(=O)[C@H](C)OC(=O)[C@@H](C(C)C)NC(=O)[C@@H](C(C)C)OC(=O)[C@H](C(C)C)NC(=O)[C@H](C)OC(=O)[C@@H](C(C)C)NC(=O)[C@@H](C(C)C)OC(=O)[C@H](C(C)C)NC(=O)[C@H](C)OC(=O)[C@@H](C(C)C)NC(=O)[C@@H](C(C)C)OC1=O [valinomycin]
Effect on initial 36Cl influx rate ([5]; valinomycin 1 µM, extracellular chloride < 1 mM): no detectable effect
